RORa activator: activators of orphan receptor RORA, primary screen, cell-based, luminescence. Nuclear receptor ROR-alpha (Homo sapiens), P35398. CHO-K1 Gal4-RORA LBD luciferase reporter; percent increase over mock-subtracted basal signal. activation, % at 10 µM. 65,000 tested, 1.5% active;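 active = activation above the mean of all tested compounds plus 3 SD, cut at about 49% in these data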
M1 ag: M1 muscarinic receptor agonists, primary screen, CHO-M1 cells, Fluo-4 calcium, agonist mode | Muscarinic acetylcholine receptor M1 | Fluo-4 calcium fluorescence; stronger effect = higher value | 64,000 tested, 3% active | B-score at 10 µM;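 active = fluorescence rise, raw or as B-score row- and column-corrected plate score, outside the 99.7% band of its plate's samples, either direction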
M1 antagonist: antagonists of rat M1 muscarinic receptor; CHO-M1 cells, Fluo-4 calcium, ACh EC80 antagonist mode; stronger effect = lower value; B-score at 10 µM; 64,000 tested, 3.4% active;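 active = calcium fluorescence response, raw or row-and-column corrected B-score, differing from the plate sample mean either way at a set confidence level, mostly lower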
SF-1 act: activators of human SF-1, primary screen, cell-based, CHO-K1, Gal4-SF-1 LBD, luciferase luminescence. 65,000 tested, 1.9% active. activation, % at 10 µM. CHO-K1 Gal4-SF-1 LBD luciferase reporter; % increase over DMSO SF-1-specific signal;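 active = activation above the mean activation of all tested compounds plus 3 SD, cut at about 50% in these data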
Target sequence (Q13285 whole entry, looked up, the tested form may be a part): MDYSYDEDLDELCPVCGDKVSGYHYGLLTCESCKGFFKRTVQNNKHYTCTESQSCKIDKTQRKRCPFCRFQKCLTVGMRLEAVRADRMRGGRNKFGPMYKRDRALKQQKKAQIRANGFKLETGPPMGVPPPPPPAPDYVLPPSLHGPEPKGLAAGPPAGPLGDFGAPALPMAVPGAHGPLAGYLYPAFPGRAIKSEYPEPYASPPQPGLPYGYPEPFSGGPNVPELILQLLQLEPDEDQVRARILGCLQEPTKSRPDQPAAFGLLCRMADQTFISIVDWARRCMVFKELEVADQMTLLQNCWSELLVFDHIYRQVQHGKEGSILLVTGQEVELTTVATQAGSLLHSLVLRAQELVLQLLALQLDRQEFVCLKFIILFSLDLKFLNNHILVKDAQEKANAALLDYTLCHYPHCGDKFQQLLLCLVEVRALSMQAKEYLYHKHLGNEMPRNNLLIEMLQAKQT
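Test system: transient Gal4-SF-1 LBD reporter, CHO-K1; Amount: 4,000 CHO-K1 cells per well; Doses: 10 µM only; Timing: compound exposure 20 h at 37 °C; Signal: luciferase light emission; Read-out basis: percent activation relative to DMSO median and mock-transfected background; Control set: DMSO negative control and −SF1 background wells; Replicates: one test per compound.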
MT1-MMP txn act: MT1-MMP promoter reporter activation – cell-based, luciferase luminescence, primary screen | activation factor at 10 µM | 86,000 tested, 0.16% active | HT1080 MT1-MMP promoter luciferase reporter, overnight; stronger effect = higher value;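 active = activation factor of at least 2 for MT1-MMP transcription at 10 µM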
M1 ag confirm: rat M1 muscarinic receptor agonists, confirmation, CHO-M1 cells, Fluo-4 calcium, duplicate retest. shares compounds with M1 ag. Fluo-4 calcium fluorescence, agonist mode; actives lie on both sides. fluorescence change (max-min) at 10 µM. 1,700 tested, 19% active. AID 1488, 2009;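 active = fluorescence change differs from the solvent-only DMSO control mean at a set confidence level in both duplicate runs; inconclusive = differs from solvent-only control mean in just one of two runs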;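 note: an EC20 dose of acetylcholine follows compound addition during the same imaging run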
M4 agonist ctr: agonist activity at rat M4 receptor, confirmation, counter-screen for M1 allosteric modulator project, cell-based, agonist mode | shares compounds with M1 ag | CHO M4/Gqi5 cells, Fluo-4 calcium fluorescence; actives lie on both sides | fluorescence change (max-min) at 10 µM | 1,700 tested, 9% active;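 active = fluorescence change differing from the plate's solvent-only control wells at 99.7% confidence in both duplicates, whether higher or lower; inconclusive = differs from solvent controls in only one of two duplicates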
Large screens that a line does not name were inactive (follow-up assays come after a bar, where shown). Sampled rows, rich in hits. Any-hit rate of the full collection: about 6.3%.

Cc1ccc(-c2nn[nH]n2)o1	M1 ag 4.31 | M1 ag confirm inactive | M4 agonist ctr inconclusive
C=CCn1c2ccccc2c2nnc(SCCCn3c(=O)[nH]c4ccccc43)nc21	M1 ag 5.32, M1 antagonist -6.62 | M1 ag confirm inactive | M4 agonist ctr inactive
COc1cc2ccccc2cc1C(=O)Nc1ccc(N2CCN(C)CC2)cc1	RORa activator 59.1, M1 ag 5.87, M1 antagonist -8.01 | M1 ag confirm -24.1 | M4 agonist ctr inactive
O=C(Nc1nccs1)c1cc(N2CCOCC2)nc2ccccc12	M1 ag 3.07 | M1 ag confirm inactive | M4 agonist ctr inactive
CC(=O)c1n[nH]nc1NC(=O)c1ccccc1	M1 ag 2.77 | M1 ag confirm inconclusive | M4 agonist ctr inactive
O=C1CN(Cc2ccccc2)C(=NCc2ccco2)S1	none
COc1ccc(N2CCN(c3ncnc4c3nnn4Cc3ccccc3Cl)CC2)cc1	none (no result: RORa activator, M1 ag, M1 antagonist, SF-1 act)
COC(=O)c1ccc(OCC2c3cc(OC)c(OC)cc3CCN2C(=O)c2ccco2)cc1 (configuration not stated)	M1 ag 11, M1 antagonist -2.37 | M1 ag confirm inactive | M4 agonist ctr inconclusive
COc1ccccc1N1CCN(C(=O)CSc2nc(-c3ccco3)cc(C(F)(F)F)n2)CC1	M1 ag 7.53 | M1 ag confirm inactive | M4 agonist ctr inactive
Cc1ccc2nc(-c3ccccn3)cc(C(=O)NC3CCN(C)CC3)c2c1	M1 ag -2.28 | M1 ag confirm inactive | M4 agonist ctr inactive
N#CC1=C(N)Oc2n[nH]c(-c3cccs3)c2C1c1ccco1 (configuration not stated)	M1 ag 37.3 | M1 ag confirm 138 | M4 agonist ctr 115
Cc1onc(-c2ccccc2)c1C(=O)NC(C)C1CCCO1 (configuration not stated)	none
O=C(CCn1c(=O)c2ccccc2n(Cc2ccccc2)c1=O)NCc1ccc2c(c1)OCO2	none (no result: RORa activator, M1 ag, M1 antagonist, SF-1 act)
Cc1nc2ncnn2c(N2CCCC(C(=O)Nc3ccc4c(c3)CCC4)C2)c1C (configuration not stated)	none
O=C(CSc1nc(-c2ccco2)cc(C(F)(F)F)n1)Nc1ccc(C(=O)N2CCCCC2)cc1	M1 ag 6.69 (no result: MT1-MMP txn act) | M1 ag confirm inconclusive | M4 agonist ctr inconclusive
COc1ccc(-c2noc(N3CCC(C(=O)N4CCN(c5ccccn5)CC4)CC3)n2)cc1	M1 ag 2.39 | M1 ag confirm inactive | M4 agonist ctr inactive
CCOC(=O)N1C(=O)c2cc(OC)ccc2S1(=O)=O	M1 ag 3.19 (no result: MT1-MMP txn act) | M1 ag confirm inconclusive | M4 agonist ctr inconclusive
COC(=O)c1ccccc1NC(=O)c1ccccc1N(C)S(C)(=O)=O	none
Nc1nc(CSc2nc3ccccc3[nH]2)cs1	none
CCn1nc(C)c(NC(=O)CCCSc2nc(-c3ccco3)cc(C(F)(F)F)n2)c1C	none
Cc1ccccc1N1OC2C(=O)N(c3ccc(F)cc3)C(=O)C2C1c1ccccn1 (configuration not stated)	M1 ag 13.4 | M1 ag confirm inactive | M4 agonist ctr inactive
O=c1cc(Nc2ccc3c(c2)OCCO3)[nH]c(=O)n1C1CCCCC1	none
Cc1cccc(N2CCN(C(=O)Cc3c(C(=O)O)[nH]c4ccc(Cl)cc34)CC2)c1C	none
CSc1nnc(N(CCC#N)CCC#N)s1	none
CCOC(=O)C1=C(CS(=O)(=O)c2ccccc2)NC(=O)NC1c1ccccc1 (configuration not stated)	M1 ag 4.26 | M1 ag confirm inconclusive | M4 agonist ctr inconclusive
CCNC(=O)[C@H](C)/C=C/C(NC(=O)OCc1ccccc1)c1ccc(C(=O)OC)cc1 (some centres not stated)	none (no result: RORa activator, M1 ag, M1 antagonist, SF-1 act)
Cc1ccc(C)c2[nH]c(=O)c(CCNC(=O)c3cc4ccccc4o3)cc12	M1 ag 2.9 | M1 ag confirm inconclusive | M4 agonist ctr inactive
COc1cccc(C2=CC(c3ccc(C)cc3)n3ncnc3N2)c1 (configuration not stated)	M1 ag 7.98 | M1 ag confirm 165 | M4 agonist ctr inconclusive
c1cc2c(cc1-c1cnc3n1CCC3)OCCO2	M1 ag 2.63 | M1 ag confirm inconclusive | M4 agonist ctr inactive
COC(=O)CSC1=C(C#N)C(c2sccc2C)CC(=O)N1 (configuration not stated)	none
Nc1nc(CN2CCN(c3cccc(Cl)c3)CC2)nc(N2CCCc3ccccc32)n1	none
CCOC(=O)C1CCCN(Cc2nc(N)nc(Nc3ccc(Cl)cc3)n2)C1 (configuration not stated)	none
CCOC(=O)c1sc(NC(=O)c2cncc(Br)c2)nc1C	none (no result: RORa activator, M1 ag, M1 antagonist, SF-1 act)
Cc1cc(/C=C(\C#N)C(=O)NCc2ccco2)c(C)n1C1CCCC1	none (no result: RORa activator, M1 ag, M1 antagonist, SF-1 act)
CCC1CCCCN1C(=O)CSc1nnc(-c2cccc(Cl)c2)o1 (configuration not stated)	M1 ag 2.47 | M1 ag confirm inactive | M4 agonist ctr inactive
CCOc1ccccc1Oc1coc2cc(OC(=O)c3ccco3)ccc2c1=O	none
COc1cc(C)c(Br)cc1S(=O)(=O)N1CCCC1	none
O=C(Cc1cccs1)Nc1cccc(C(=O)Nc2ccco2)c1	M1 ag 5.49 | M1 ag confirm inactive | M4 agonist ctr inconclusive
O=c1[nH]c2c(s1)C=Nc1ccccc1N2	M1 ag 69.4 | M1 ag confirm 249 | M4 agonist ctr 227
Cc1nn(C)c(C)c1NC(=O)CCSc1nc(-c2ccco2)cc(C(F)(F)F)n1	M1 ag 34, M1 antagonist -3.74 | M1 ag confirm inactive | M4 agonist ctr inactive
COc1ccc(-n2c(COc3cccc4ccccc34)nnc2SCC(=O)NCc2ccco2)cc1	none (no result: RORa activator, M1 ag, M1 antagonist, SF-1 act)
CCOC(=O)c1ccccc1NC(=O)CSc1nnc(C(C)C)n1CC	none (no result: RORa activator, M1 ag, M1 antagonist, SF-1 act)
Cc1cc(NC(=O)CCN2C(=O)C3C4C=CC(C4)C3C2=O)c2ccccc2n1 (configuration not stated)	M1 ag 3.33 | M1 ag confirm inactive | M4 agonist ctr inactive
Cc1ccc2nc(Nc3ccc4[nH]c(=O)[nH]c4c3)c(-n3nc(C)cc3C)nc2c1	RORa activator 58.8, M1 ag 20.5 | M1 ag confirm -23 | M4 agonist ctr inactive

Bioassay records deposited in PubChem by several laboratories.
